A word on the IC50: it is the concentration that gives 50% inhibition.

Test [1] in a line: Cytotoxicity against human ARPE19 cells assessed as cell viability after 48 hrs by alamar blue assay. The test is classed as cell-based, ARPE-19. The conditions noted are these: Homo sapiens, ARPE-19, 48 h. Put shortly: (§1)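 Alamar Blue viability assay on the human cell line named (origins given: HT-29 colorectal adenocarcinoma, HepG2 hepatocellular carcinoma, LAMA-84 myeloid leukemia, A549 lung adenocarcinoma, PC3 prostate metastasis, MCF-7 breast adenocarcinoma, ARPE-19 retinal pigment epithelium, BJ skin fibroblast). Exposure was 48 h. Sterol stocks were made in DMSO. IC50 is the concentration inhibiting 50% of cellular growth, given as the mean of at least three separate experiments.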
A general note: Resazurin is reduced to fluorescent resorufin, in cell work by metabolically active cells.

Test [2] concerns HT-29. As to the kind of experiment: Selectivity index, ratio of IC50 for human ARPE19 cells to IC50 for human HT-29 cells. The test is classed as functional.
Test [3] relates to HT-29. As to the kind of experiment: Cytotoxicity against human HT-29 cells assessed as cell viability after 48 hrs by alamar blue assay. The conditions noted are these: HT-29, 48 h. The test is classed as functional, cell-based. The gist of the method:
as §1

The subject of test [4] is HT-29. The experiment in a line: Cytotoxicity against human HT-29 cells assessed as inhibition of cell growth after 96 hrs by alamar blue assay. It is filed as functional, cell-based. The conditions noted are these: HT-29, 96 h. Put shortly:
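HT-29 and ARPE-19 cells exposed for 96 h. ARPE-19 seeded at 5 10^3 cells/well for this period. Sterol stocks in DMSO. Viability by Alamar Blue. IC50 is the concentration inhibiting 50% of cellular growth, mean of at least three separate experiments.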

As for `CC(C)CCC[C@@H](C)[C@H]1CC[C@H]2[C@@H]3C(=O)C=C4C[C@@H](O)CC[C@]4(C)[C@H]3CC[C@]12C` [7-OXOCHOLESTEROL], in test [1], the IC50 was determined as 32.3 µM. In addition, in the test with HT-29 [2], the “Ratio IC50” value is 1.26.
Take `CC(=O)O[C@@H]1[C@H]2[C@@H]3CC[C@H]([C@H](C)CCCC(C)C)[C@@]3(C)CC[C@@H]2[C@@]2(C)CC[C@H](O)C[C@]2(O)[C@@H]1O`: the half-maximal inhibitory concentration (IC50) in the test with HT-29 [3] was 17 µM; in test [1], 15.8 µM; in the test with HT-29 [4], 15.5 µM. For the same compound, in the test on HT-29 [2], the “Ratio IC50” value was 0.93.
On to `CCCCCCCCCCCC(=O)O[C@H]1CC[C@@]2(C)C(=C[C@H](O)[C@H]3[C@@H]4CC[C@H]([C@H](C)CCCC(C)C)[C@@]4(C)CC[C@@H]32)C1`, for which the half-inhibitory concentration (IC50) in the test with HT-29 [3] and in the test on HT-29 [4] was greater than 50 µM throughout.
As for `CC(=O)O[C@H]1CC[C@]2(C)[C@H]3CC[C@]4(C)[C@@H]([C@H](C)CCCC(C)C)CC[C@H]4[C@@H]3[C@@H](OC(C)=O)C(=O)[C@@]2(O)C1`, the half-maximal inhibitory concentration (IC50) with HT-29 [3] amounted to 27.2 µM.
On to `CC(C)CCC[C@@H](C)[C@H]1CC[C@H]2[C@@H]3[C@@H](O)[C@H](O)[C@H]4C[C@@H](O)CC[C@]4(C)[C@H]3CC[C@]12C`, for which the IC50 with HT-29 [3] stood at 14.9 µM; in test [1], 19.1 µM. For the same compound, the “Ratio IC50” value with HT-29 [2] is recorded as 1.28.
For `CC(C)CCC[C@@H](C)[C@H]1CC[C@H]2[C@@H]3[C@@H](O)C=C4[C@@H](O)[C@@H](O)CC[C@]4(C)[C@H]3CC[C@]12C`, the 50% inhibitory concentration (IC50) was 15.4 µM in the test with HT-29 [3] and 25.6 µM in test [1]. In the test on HT-29 [2], the “Ratio IC50” value is listed as 1.66.
Consider `CC(=O)O[C@H]1CC[C@]2(C)[C@H]3CC[C@]4(C)[C@@H]([C@H](C)CCCC(C)C)CC[C@H]4[C@@H]3[C@@H](OC(C)=O)[C@@H](OC(C)=O)[C@@]2(O)C1`, for which the IC50 in the test on HT-29 [3] was found to be 27 µM; in the test with HT-29 [4] it was 26.7 µM.
As for `CO[C@]12C[C@@H](O)CC[C@]1(C)[C@H]1CC[C@]3(C)[C@@H]([C@H](C)CCCC(C)C)CC[C@H]3[C@@H]1C[C@H]2O`, the IC50 in the test with HT-29 [3] was determined as 36.1 µM.
Still for that read-out and setting: as for `CC(C)CCC[C@@H](C)[C@H]1CC[C@H]2[C@@H]3C(=O)C(O)=C4C[C@@H](O)CC[C@]4(C)[C@H]3CC[C@]12C`, the figure is 36.7 µM.
Take `CC(C)CCC[C@@H](C)[C@H]1CC[C@H]2[C@@H]3CC(=O)[C@@]4(O)C[C@@H](O)CC[C@]4(C)[C@H]3CC[C@]12C`: the IC50 in test [1] came out at 33.9 µM. Further, the “Ratio IC50” value with HT-29 [2] was determined as 1.99.
For `CC(=O)O[C@H]1CC[C@]2(C)[C@H]3CC[C@]4(C)[C@@H]([C@H](C)CCCC(C)C)CC[C@H]4[C@@H]3C[C@@H](O)[C@@]2(O)[C@H]1O`, the results for the IC50 (in the test on HT-29 [3]; in test [1]; with HT-29 [4]) were 17.7 µM, 28.8 µM and 14.2 µM, respectively. In the test on HT-29 [2], the “Ratio IC50” value is reported as 1.63.
On to `CCCO[C@@H]1C[C@H]2[C@@H]3CC[C@H]([C@H](C)CCCC(C)C)[C@@]3(C)CC[C@@H]2[C@@]2(C)CC[C@H](O)C[C@]12O`, for which the half-inhibitory concentration (IC50) in the test on HT-29 [3] amounted to 25.9 µM.
On to `CC(=O)O[C@H]1C=C2C[C@@H](O)CC[C@]2(C)[C@H]2CC[C@]3(C)[C@@H]([C@H](C)CCCC(C)C)CC[C@H]3[C@H]12`, for which the 50% inhibitory concentration (IC50) amounted to 26.8 µM with HT-29 [3] and 24.6 µM in the test on HT-29 [4].
For the compound `CC(C)CCC[C@@H](C)[C@H]1CC[C@H]2[C@@H]3C(=O)[C@H](O)[C@@]4(O)C[C@@H](O)CC[C@]4(C)[C@H]3CC[C@]12C`, the results for the half-maximal inhibitory concentration (IC50) (in the test with HT-29 [3]; in test [1]) were 15.2 µM and 25.7 µM, respectively. Further, the “Ratio IC50” value in the test with HT-29 [2] came to 1.69.

The record behind these values is ChEMBL document CHEMBL1821637, “Selective cytotoxicity of oxysterols through structural modulation on rings A and B. Synthesis, in vitro evaluation, and SAR” (J Med Chem, 2011).
